Values after ≈ are worked out from the molar mass of the structure shown.
Tests used:
Format in all cases: functional
[1] = test system: Staphylococcus epidermidis; experiment: Antibacterial activity against methicillin-resistant Staphylococcus epidermidis by CLSI M100-S17 method
[2] = test system: Enterococcus faecium; experiment: Antibacterial activity against Enterococcus faecium by CLSI M100-S17 method
[3] = test system: Staphylococcus aureus; experiment: Antibacterial activity against Staphylococcus aureus ATCC 29213 by CLSI M100-S17 method; conditions: ATCC29213
Summary of the method: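 Reference strain S. aureus ATCC 29213 was tested by CLSI broth microdilution in frozen in-house panels. Compound was dissolved and diluted in DMSO over doubling dilutions of 0.008 to 4 μg/ml.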

[4] = test system: Serratia marcescens; experiment: Antibacterial activity against Serratia marcescens by CLSI M100-S17 method
[5] = test system: Moraxella catarrhalis; experiment: Antibacterial activity against Moraxella catarrhalis by CLSI M100-S17 method
[6] = test system: Klebsiella oxytoca; experiment: Antibacterial activity against Klebsiella oxytoca by CLSI M100-S17 method
[7] = test system: Stenotrophomonas maltophilia; experiment: Antibacterial activity against Stenotrophomonas maltophilia by CLSI M100-S17 method
[8] = test system: Escherichia coli; experiment: Antibacterial activity against Escherichia coli AG100
[9] = test system: Staphylococcus aureus; experiment: Antibacterial activity against methicillin-susceptible Staphylococcus aureus by CLSI M100-S17 method
[10] = test system: Streptococcus pneumoniae; experiment: Antibacterial activity against Streptococcus pneumoniae by CLSI M100-S17 method
[11] = test system: Klebsiella pneumoniae; experiment: Antibacterial activity against Klebsiella pneumoniae by CLSI M100-S17 method
[12] = test system: Proteus mirabilis; experiment: Antibacterial activity against Proteus mirabilis by CLSI M100-S17 method
[13] = test system: Staphylococcus epidermidis; experiment: Antibacterial activity against methicillin-susceptible Staphylococcus epidermidis by CLSI M100-S17 method
[14] = test system: Enterobacter cloacae; experiment: Antibacterial activity against Enterobacter cloacae by CLSI M100-S17 method
[15] = test system: Acinetobacter baumannii; experiment: Antibacterial activity against Acinetobacter baumannii by CLSI M100-S17 method
[16] = test system: Staphylococcus aureus; experiment: Antibacterial activity against methicillin-resistant Staphylococcus aureus by CLSI M100-S17 method
[17] = test system: Escherichia coli; experiment: Antibacterial activity against acrAB-deficient Escherichia coli AG100a
[18] = test system: Enterococcus faecalis; experiment: Antibacterial activity against Enterococcus faecalis by CLSI M100-S17 method
[19] = test system: Streptococcus agalactiae; experiment: Antibacterial activity against Streptococcus agalactiae by CLSI M100-S17 method
[20] = test system: Pseudomonas aeruginosa; experiment: Antibacterial activity against Pseudomonas aeruginosa by CLSI M100-S17 method
[21] = test system: Escherichia coli; experiment: Antibacterial activity against Escherichia coli by CLSI M100-S17 method
[22] = test system: Streptococcus pyogenes; experiment: Antibacterial activity against Streptococcus pyogenes by CLSI M100-S17 method
[23] = test system: Serratia marcescens; experiment: Antibacterial activity against Serratia marcescens by CLSI M100-S17 method in presence of Tazobactam
Summary of the method: (§1)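 CLSI broth microdilution on clinical isolates, using frozen in-house-prepared panels of test and comparator agents. MICs were read after 20 to 24 h incubation at 35°C in ambient air. Susceptible/intermediate categories were assigned by CLSI M100-S17 guidelines.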

[24] = test system: Klebsiella pneumoniae; experiment: Antibacterial activity against Klebsiella pneumoniae assessed as intermediate isolates by CLSI M100-S17 method in presence of Tazobactam; summary of the method: as §1
[25] = test system: Klebsiella oxytoca; experiment: Antibacterial activity against Klebsiella oxytoca by CLSI M100-S17 method in presence of Tazobactam; summary of the method: as §1
[26] = test system: Klebsiella pneumoniae; experiment: Antibacterial activity against Klebsiella pneumoniae by CLSI M100-S17 method in presence of Tazobactam; summary of the method: as §1
[27] = test system: Enterobacter cloacae; experiment: Antibacterial activity against Enterobacter cloacae by CLSI M100-S17 method in presence of Tazobactam; summary of the method: as §1
[28] = test system: Enterobacter cloacae; experiment: Antibacterial activity against Enterobacter cloacae assessed as resistant isolates by CLSI M100-S17 method in presence of Tazobactam
Summary of the method: (§2)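 Clinical isolates were tested by CLSI broth microdilution in frozen, in-house-prepared 96-well panels of the test agent and comparator agents. MICs were read and classed as susceptible, intermediate or resistant using CLSI M100-S17 breakpoints. The value is the share of isolates in each category.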

[29] = test system: Klebsiella oxytoca; experiment: Antibacterial activity against Klebsiella oxytoca assessed as resistant isolates by CLSI M100-S17 method in presence of Tazobactam; summary of the method: as §2
[30] = test system: Klebsiella pneumoniae; experiment: Antibacterial activity against Klebsiella pneumoniae assessed as susceptible isolates by CLSI M100-S17 method in presence of Tazobactam; summary of the method: as §1
[31] = test system: Pseudomonas aeruginosa; experiment: Antibacterial activity against Pseudomonas aeruginosa assessed as susceptible isolates by CLSI M100-S17 method in presence of Tazobactam; summary of the method: as §1
[32] = test system: Pseudomonas aeruginosa; experiment: Antibacterial activity against Pseudomonas aeruginosa assessed as intermediate isolates by CLSI M100-S17 method in presence of Tazobactam; summary of the method: as §1
[33] = test system: Enterobacter cloacae; experiment: Antibacterial activity against Enterobacter cloacae assessed as susceptible isolates by CLSI M100-S17 method in presence of Tazobactam; summary of the method: as §1
[34] = test system: Acinetobacter baumannii; experiment: Antibacterial activity against Acinetobacter baumannii assessed as susceptible isolates by CLSI M100-S17 method in presence of Tazobactam; summary of the method: as §1
[35] = test system: Escherichia coli; experiment: Antibacterial activity against Escherichia coli assessed as resistant isolates by CLSI M100-S17 method in presence of Tazobactam; summary of the method: as §2
[36] = test system: Klebsiella oxytoca; experiment: Antibacterial activity against Klebsiella oxytoca assessed as susceptible isolates by CLSI M100-S17 method in presence of Tazobactam; summary of the method: as §1
[37] = test system: Proteus mirabilis; experiment: Antibacterial activity against Proteus mirabilis assessed as susceptible isolates by CLSI M100-S17 method in presence of Tazobactam; summary of the method: as §1
[38] = test system: Enterobacter cloacae; experiment: Antibacterial activity against Enterobacter cloacae assessed as intermediate isolates by CLSI M100-S17 method in presence of Tazobactam; summary of the method: as §1
[39] = test system: Stenotrophomonas maltophilia; experiment: Antibacterial activity against Stenotrophomonas maltophilia by CLSI M100-S17 method in presence of Tazobactam; summary of the method: as §1
[40] = test system: Moraxella catarrhalis; experiment: Antibacterial activity against Moraxella catarrhalis by CLSI M100-S17 method in presence of Tazobactam; summary of the method: as §1
[41] = test system: Proteus mirabilis; experiment: Antibacterial activity against Proteus mirabilis assessed as intermediate isolates by CLSI M100-S17 method in presence of Tazobactam; summary of the method: as §2
[42] = test system: Pseudomonas aeruginosa; experiment: Antibacterial activity against Pseudomonas aeruginosa by CLSI M100-S17 method in presence of Tazobactam; summary of the method: as §1
[43] = test system: Klebsiella pneumoniae; experiment: Antibacterial activity against Klebsiella pneumoniae assessed as resistant isolates by CLSI M100-S17 method in presence of Tazobactam; summary of the method: as §2
[44] = test system: Serratia marcescens; experiment: Antibacterial activity against Serratia marcescens assessed as susceptible isolates by CLSI M100-S17 method in presence of Tazobactam; summary of the method: as §1
[45] = test system: Klebsiella oxytoca; experiment: Antibacterial activity against Klebsiella oxytoca assessed as intermediate isolates by CLSI M100-S17 method in presence of Tazobactam; summary of the method: as §1
[46] = test system: Proteus mirabilis; experiment: Antibacterial activity against Proteus mirabilis by CLSI M100-S17 method in presence of Tazobactam; summary of the method: as §1
[47] = test system: Serratia marcescens; experiment: Antibacterial activity against Serratia marcescens assessed as intermediate isolates by CLSI M100-S17 method in presence of Tazobactam; summary of the method: as §1
[48] = test system: Escherichia coli; experiment: Antibacterial activity against Escherichia coli assessed as intermediate isolates by CLSI M100-S17 method in presence of Tazobactam; summary of the method: as §1
[49] = test system: Acinetobacter baumannii; experiment: Antibacterial activity against Acinetobacter baumannii assessed as intermediate isolates by CLSI M100-S17 method in presence of Tazobactam; summary of the method: as §2
[50] = test system: Serratia marcescens; experiment: Antibacterial activity against Serratia marcescens assessed as resistant isolates by CLSI M100-S17 method in presence of Tazobactam; summary of the method: as §2
[51] = test system: Escherichia coli; experiment: Antibacterial activity against Escherichia coli by CLSI M100-S17 method in presence of Tazobactam; summary of the method: as §1
[52] = test system: Escherichia coli; experiment: Antibacterial activity against Escherichia coli assessed as susceptible isolates by CLSI M100-S17 method in presence of Tazobactam; summary of the method: as §1
[53] = test system: Pseudomonas aeruginosa; experiment: Antibacterial activity against Pseudomonas aeruginosa assessed as resistant isolates by CLSI M100-S17 method in presence of Tazobactam; summary of the method: as §2
[54] = test system: Acinetobacter baumannii; experiment: Antibacterial activity against Acinetobacter baumannii by CLSI M100-S17 method in presence of Tazobactam; summary of the method: as §1

## Cc1c(CN(C)C(=O)/C=C/c2cnc3c(c2)CCC(=O)N3)oc2ccccc12 [AFN-1252]
[1]
  MIC: 0.008 µg/mL (≈ 0.0213 µM)
  MIC90: ≤ 0.008 µg/mL
[2]
  MIC50: > 4 µg/mL
  MIC90: > 4 µg/mL
[3]
  MIC: 0.015 µg/mL (≈ 0.04 µM)
[4]
  MIC50: 4 µg/mL (≈ 10.7 µM)
  MIC90: > 4 µg/mL
[5]
  MIC50: > 4 µg/mL
  MIC90: > 4 µg/mL
[6]
  MIC50: > 4 µg/mL
  MIC90: > 4 µg/mL
[7]
  MIC: > 4 µg/mL
  MIC50: > 4 µg/mL
  MIC90: > 4 µg/mL
[8]
  MIC: > 32 µg/mL
[9]
  MIC50: ≤ 0.008 µg/mL
  MIC90: ≤ 0.008 µg/mL
[10]
  MIC50: > 4 µg/mL
  MIC90: > 4 µg/mL
[11]
  MIC50: > 4 µg/mL
  MIC90: > 4 µg/mL
[12]
  MIC50: 4 µg/mL (≈ 10.7 µM)
  MIC90: > 4 µg/mL
[13]
  MIC50: ≤ 0.008 µg/mL
  MIC90: 0.03 µg/mL (≈ 0.0799 µM)
[14]
  MIC50: > 4 µg/mL
  MIC90: > 4 µg/mL
[15]
  MIC: > 4 µg/mL
  MIC50: > 4 µg/mL
  MIC90: > 4 µg/mL
[16]
  MIC: 0.008 µg/mL (≈ 0.0213 µM)
[17]
  MIC: 0.016 µg/mL (≈ 0.0426 µM)
[18]
  MIC: > 4 µg/mL
  MIC50: > 4 µg/mL
  MIC90: > 4 µg/mL
[19]
  MIC: > 4 µg/mL
  MIC50: > 4 µg/mL
  MIC90: > 4 µg/mL
[20]
  MIC: > 4 µg/mL
  MIC50: > 4 µg/mL
  MIC90: > 4 µg/mL
[21]
  MIC50: 4 µg/mL (≈ 10.7 µM)
  MIC90: > 4 µg/mL
[22]
  MIC50: > 4 µg/mL
  MIC90: > 4 µg/mL
[22]; read-out: MIC
  MIC: > 4 µg/mL

## CCN1CCN(C(=O)N[C@@H](C(=O)N[C@@H]2C(=O)N3[C@@H]2SC(C)(C)[C@@H]3C(=O)O)c2ccccc2)C(=O)C1=O [PIPERACILLIN]
[23]
  MIC50: 2 µg/mL
  MIC90: 8 µg/mL
[24]
  Activity: 1.3%
[25]
  MIC50: 2 µg/mL
  MIC90: 16 µg/mL
[26]
  MIC50: 2 µg/mL
  MIC90: 8 µg/mL
[27]
  MIC50: 2 µg/mL
  MIC90: 64 µg/mL
[28]
  Activity: 9%
[29]
  Activity: 9%
[30]
  Activity: 96.7%
[31]
  Activity: 92.7%
[32]
  Activity: 0%
[33]
  Activity: 82.6%
[34]
  Activity: 76%
[35]
  Activity: 1.4%
[36]
  Activity: 90%
[37]
  Activity: 100%
[38]
  Activity: 8.4%
[39]
  MIC50: > 512 µg/mL
  MIC90: > 512 µg/mL
[40]
  MIC: ≤ 1 µg/mL
  MIC50: ≤ 1 µg/mL
  MIC90: ≤ 1 µg/mL
[41]
  Activity: 0%
[42]
  MIC50: 4 µg/mL
  MIC90: 64 µg/mL
[43]
  Activity: 2%
[44]
  Activity: 94.4%
[45]
  Activity: 1%
[46]
  MIC50: 2 µg/mL
  MIC90: 64 µg/mL
[47]
  Activity: 4.7%
[48]
  Activity: 1%
[49]
  Activity: 12%
[50]
  Activity: 0.9%
[51]
  MIC50: 2 µg/mL
  MIC90: 4 µg/mL
[52]
  Activity: 97.6%
[53]
  Activity: 7.3%
[54]
  MIC50: 4 µg/mL
  MIC90: > 512 µg/mL

— ChEMBL document CHEMBL1649552 (2009)
